CRFBP-R2 block: CRF-BP/CRF-R2 complex antagonism | 350,000 tested, 0.59% active | AID 588475 | inhibition, % at 11.8 µM | HEK293 CRF-R2/CRF-BP, CRF-induced calcium fluorescence;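 active = inhibition of the ligand-induced calcium signal above about 50% at the single tested concentration, limit read from the data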
Tn7 DDE FP: DD(E)-Tn7 binding inhibition, primary FP screen; AID 720508; inhibition, % at 8.3 µM; 370,000 tested, 0.13% active; P02675; FP displacement of FITC-Tn7 peptide from fibrin DD(E); 0% = median of compound wells per plate;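 active = inhibition above the mean of compounds falling within the control limits plus 3 SD of them, cut at about 14% in these data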;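 note: 0% = plate median of compound wells and 100% = 10 µM Aha-Tn7 peptide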
Target sequence (P02675 whole entry, looked up): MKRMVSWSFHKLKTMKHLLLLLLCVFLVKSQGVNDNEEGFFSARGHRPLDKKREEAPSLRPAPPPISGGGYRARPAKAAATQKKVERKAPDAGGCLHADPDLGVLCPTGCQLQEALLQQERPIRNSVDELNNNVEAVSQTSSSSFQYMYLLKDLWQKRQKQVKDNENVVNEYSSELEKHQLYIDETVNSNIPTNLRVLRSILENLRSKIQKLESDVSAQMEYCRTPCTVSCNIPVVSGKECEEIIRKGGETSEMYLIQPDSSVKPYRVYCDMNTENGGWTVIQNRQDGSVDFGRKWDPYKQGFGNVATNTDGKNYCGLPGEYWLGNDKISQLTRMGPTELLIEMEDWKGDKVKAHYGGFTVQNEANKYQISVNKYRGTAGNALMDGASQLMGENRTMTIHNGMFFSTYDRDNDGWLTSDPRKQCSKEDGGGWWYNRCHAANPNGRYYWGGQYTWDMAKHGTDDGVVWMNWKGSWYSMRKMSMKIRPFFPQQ
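Test system – human fibrin DD(E) · Times – 10 min preincubation, 3 h with tracer, room temperature · Detection – fluorescence polarization of the labelled Tn7 tracer · Measure – percent inhibition normalized to high-control wells · Benchmarks – high control wells with 10 µM unlabelled Aha-Tn7 peptide (full inhibition) · Repeats – singlicate testing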
proKLK7 act: activators of human kallikrein-7 zymogen; purified proKLK7, EDANS-DABCYL substrate fluorescence; 100% is mature enzyme control, 0% vehicle; activation, % at 7 µM; 370,000 tested, 0.9% active; AID 652039;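 active = activation above the mean of all tested compounds plus 3 SD, computed per campaign excluding outliers beyond control limits, cut at about 13% in these data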
NRP1-CendR mod: NRP-1/CendR interaction modulation; 360,000 tested, 0.85% active; AID 602438; inhibition, % at 25 µM; O14786; FAM-RPARPAR peptide binding to NRP-1, fluorescence polarization;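 active = inhibition or corrected inhibition above about 18%, plus a signal ratio from 0.5 to 1.5, limit read from the data, passing the limit was not always enough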
CRFBP-R2 agonist: CRF-BP/CRF-R2 complex agonism | activation, % at 13.2 µM | 350,000 tested, 0.46% active | HEK293 CRF-R2/CRF-BP, calcium dye fluorescence (FLIPR); percent of saturating CRF peptide response;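 active = activation of at least 50%, plus an integration ratio under a set limit after plate pattern correction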;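 note: plate controls were neutral control wells without compound for no effect and CRF at EC100 for full effect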
DDE Tn6 FP inh: DD(E)-Tn6 binding inhibition, primary FP screen. P02675. Fibrin DD(E) TRITC-Tn6 fluorescence polarization displacement. inhibition, % at 8.3 µM. 370,000 tested, 0.21% active. AID 720509;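 active = inhibition above a per-campaign cutoff: mean of compounds within control limits plus 3 SD, cut at about 15% in these data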;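 note: 0% = median of all compound wells on the plate and 100% = blocking peptide control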
* marks the source's active call; other numbers are inactive results; x = not tested or not shown. Most compounds without a hit are left out; they make up all but 2.9% or so of the library.

SMILES	CRFBP-R2 block	Tn7 DDE FP	proKLK7 act	NRP1-CendR mod	CRFBP-R2 agonist	DDE Tn6 FP inh
COc1cc(OCc2ccccc2)c(CC(=O)O)c([N+](=O)[O-])c1	-6	-4	0	3	4	-3
O=C(Nc1ccc([N+](=O)[O-])cc1Cl)c1cccc([N+](=O)[O-])c1	25	-1	0	0	-1	-2
CC(COc1ccc(Cl)cc1)CN1CCC(C(O)(c2ccccc2)c2ccccc2)CC1 (stereo not drawn)	x	-9	0	x	x	7
O=C(NCCc1c[nH]c2ccccc12)OCc1cn(-c2ccc(F)cc2)nn1	x	2	1	x	x	-5
O=C(OC12CCCN(C1)/C(=C/c1cccc(Cl)c1)C2)c1ccccc1 (stereo not drawn)	x	-4	0	x	x	-7
Cc1ccc(S(=O)(=O)c2cc3cc(Br)ccc3oc2=O)cc1	-23	2	1	5	-2	1
Cc1ccc(NC(=O)c2ncn(CCCNCC3CCCO3)n2)cc1C (stereo not drawn)	81*	8	0	4	-1	2
O=C(NC(C(=O)N/N=C/c1ccncc1)c1n[nH]c(=O)c2ccccc12)c1ccccc1 (stereo not drawn)	4	5	0	2	-1	6
COc1ccccc1N1CCN(C(=O)C2c3ccccc3Oc3ccccc32)CC1	0	-5	0	25*	1	-11
CCNc1cc2n(c(=O)n1)CCc1cc(OC)c(OC)cc1-2	-5	0	6	-14	0	7
COc1cc(C(=O)c2c(C)c(CCC#N)n3ccccc23)cc(OC)c1OC	10	-8	0	21*	1	-2
C[C@H]1CN(C(=O)OC(C)(C)C)CCN1c1ccc(Br)c(C#N)c1	x	10	0	x	x	10
COC(=O)C1=NN(C(=O)c2cccc(Br)c2)C(O)(c2ccc(Cl)cc2)C1 (stereo not drawn)	-30	-7	0	-15	99*	-5
COC(=O)C12C=C3CC(C)=C3C(=O)N1Cc1[nH]c3ccccc3c1C2 (stereo not drawn)	x	-5	4	x	x	5
O=C(CSc1nnc(-c2ccccc2)n1-c1ccc(Cl)cc1)c1ccc(Cl)cc1	x	0	0	x	x	6
CC(C)Sc1snnc1-c1ccccc1	54*	-3	0	2	-1	8
CCOc1cc(C)ccc1OCc1nnc(SCC(=O)c2cccc([N+](=O)[O-])c2)n1C	56*	5	0	-9	-1	-2
O=C(CCCc1cccs1)Nc1ccc2c(c1)OCO2	58*	-1	-1	10	2	0
COc1ccccc1/C=C/C(=O)OCC(=O)Nc1ccc2c(c1)OCCO2	-5	-6	0	6	0	-2
N#CCCN(C(=O)Nc1ccccc1)c1ccccc1	9	2	0	28*	-1	-2
COc1ccc(N2CCN(CC(=O)c3ccccc3)CC2)cc1	18	-6	0	-4	0	-2
COC(=O)c1cc2occc2n1CC(=O)Nc1ccc(OC)c(OC)c1OC	21	-1	0	3	1	-2
COc1ccc(C(=O)N2CCCCCC2)cc1OC1CCN(C(C)=O)CC1	-4	-6	0	0	1	-5
COC(=O)C1=C(C)N(C)C(=NCC2CC2)NC1c1cccc(C(F)(F)F)c1 (stereo not drawn)	x	3	0	x	x	10
O=c1oc(CCO)cc2ccc(Br)cc12	66*	6	1	5	0	-6
SMILES	CRFBP-R2 block	Tn7 DDE FP	proKLK7 act	NRP1-CendR mod	CRFBP-R2 agonist	DDE Tn6 FP inh
O=C(NCc1cccs1)C1CCN(S(=O)(=O)c2ccc([N+](=O)[O-])cc2)CC1	x	-4	0	x	x	-5
CS(=O)(=O)N1CCN(CC2CC3C=CC2C3)CC1 (stereo not drawn)	-15	-2	-1	15	-1	2
COCCn1c(-c2ccccc2)csc1=Nc1cccnc1	92*	-4	0	6	0	-6
COCC(=O)N1CCC(C(=O)NCC2COc3ccccc3O2)CC1 (stereo not drawn)	x	-4	-1	x	x	4
O=C(Nc1nnc(-c2ccccc2Cl)o1)c1nc2ccccc2s1	-55	4	2	-27	140*	4
Cc1ccccc1/C=N\NC(=O)c1ccc(Cn2cccn2)o1	7	1	0	-5	1	-6
CSCC[C@H](NC(=O)c1cccc(S(=O)(=O)N2CCN(C)CC2)c1)c1nc2ccccc2[nH]1	-27	5	0	5	71*	8
Clc1ccc(-c2nnc(NCc3ccccc3)c3ccccc23)cc1	52*	-3	1	3	-2	1
O=C1C(NS(=O)(=O)c2ccccc2)=C(N2CCN(c3ccc(F)cc3)CC2)C(=O)c2ccccc21	-14	5	1	0	-4	5
Cc1ccc2nccc(C(=O)N3CCCC(Nc4ccc(F)cc4)C3)c2c1 (stereo not drawn)	-13	-2	0	22*	0	-5
O=C(O)c1ccc(C=Nn2c(-c3ccc(F)cc3)n[nH]c2=S)cc1	x	3	1	x	x	-1
COc1ccc(C2=CC(c3ccc(Cl)cc3)n3cnnc3N2)cc1OC (stereo not drawn)	-49	7	1	-4	80*	7
CC(C)c1ccc(NC(=O)CSc2n[nH]c(=O)n2-c2ccc3c(c2)OCCO3)cc1	5	-4	0	16	0	0
CC1Cc2ccccc2N1C(=O)CSc1nnc2c(n1)[nH]c1ccc(F)cc12 (stereo not drawn)	-11	3	1	22*	-1	3
CC(=NNC(=O)CSc1nnc(-c2ccc(C(C)(C)C)cc2)n1-c1ccccc1)c1cccc2ccccc12	x	2	0	x	x	-8
Cc1ccc(S(=O)(=O)/N=S(/C)c2ccccc2)cc1 (stereo not drawn)	1	9	-1	32*	-1	-2
O=C(Nc1scc(-c2ccc(Br)cc2)c1C(=O)O)c1ccccc1F	56*	3	0	-23	0	6
Cc1ccccc1C(=O)NNC(=S)NC(=O)c1ccc(Cl)cc1Cl	-62	-6	0	-10	158*	5

Screens: PubChem, several laboratories
